# What was measured:
# Nucleic Acid [1] = test: Ability to displace ethidium bromide from double stranded synthetic poly (dG-dC); assay type: nucleic-acid assay
# Procedure, shortened: (§1)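 Fluorescence displacement. Ethidium bromide 1.6 μM final in 2 mM HEPES, 10 μM EDTA, 9.4 mM NaCl, pH 7.0, then DNA added at 2 μM final (DNA phosphate): calf thymus DNA, poly(dA-dT)·poly(dA-dT) or poly(dG-dC)·poly(dG-dC). Excitation 546 nm, emission 598 nm. Analogue titrated in aliquots. IC50 is the concentration halving ethidium–DNA fluorescence. Trial-to-trial variability generally <5%.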
# HeLa [2] = test: Ability to inhibit 50% growth of HeLa cells; assay type: functional, cell-based; conditions: Homo sapiens
# Procedure, shortened: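 HeLa cells grown 2 days, then counted to set the baseline. Analogues added in complete medium for a further 2 days, then cells counted. Growth increase compared with untreated controls. IC50 is the concentration giving a 50% decrease in growth relative to controls.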
# Calf thymus DNA = test: Ability to displace ethidium bromide from calf thymus DNA; assay type: nucleic-acid assay, Bos taurus; procedure, shortened: as §1
# Nucleic Acid [3] = test: Ability to displace ethidium bromide from double stranded synthetic Poly (dA-dT); assay type: nucleic-acid assay; procedure, shortened: as §1
# HeLa [4] = test: Ability to cause aggregation of purified HeLa cell DNA; assay type: functional; conditions: Homo sapiens
# Procedure, shortened: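 HeLa DNA labelled via 3-day culture with 4 μCi [³H]thymidine, then phenol/chloroform extracted. 1.5 μg DNA (~20000 cpm) plus analogue at various concentrations in buffer of 25 mM Tris, 4.5 mM KCl, 3 mM MgCl₂, pH 7.6. Incubated 10 min at 37 °C, then centrifuged 2.5 min and supernatant counted.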
IC50 (Nucleic Acid [1]) [µM],IC50 (HeLa [2]) [µM],IC50 (Calf thymus DNA) [µM],IC50 (Nucleic Acid [3]) [µM],IC50 (HeLa [4]) [µM],Compound
19.5,200,15,3.9,150,CCNCCCNCCCCCCCCNCCCNCC
40,> 500,20,4.2,340,CCCCNCCCNCCCCCCCCNCCCNCCCC
25,> 500,17,3.8,220,CCCNCCCNCCCCCCCCNCCCNCCC
,350,1450,,> 15000,NCCCCSCCCN
32,15,13,4.2,300,c1ccc(CNCCCNCCCCCCCCNCCCNCc2ccccc2)cc1
12.5,,7.5,4.2,,CC(N)CCNCCCCCCCCNCCC(C)N (configuration not stated)
12.6,100,7,3.6,180,CC(CCN)NCCCCCCCCNC(C)CCN (configuration not stated)
,,> 10000,,,NCCCNCC(F)(F)CN
,,140,,2500,NCCCNCCCC(F)(F)NCCCN
26,1,33,3.1,400,c1ccc(CNCCCNCCCCCCCCCCNCCCNCc2ccccc2)cc1
30,125,19.1,4.5,,C=C(CNC)CNCCCCCCCCNCC(=C)CNC
20,> 500,12.8,4.5,,CNCC(C)CNCCCCCCCNCC(C)CNC (configuration not stated)
,150,275,,3100,NCCCNCC(F)(F)CCN
11,10,8,4.2,170,NCCCNCCCCCCCCCCNCCCN
24.5,10,31,2.9,200,c1ccc(CNCCCNCCCCCCCCCNCCCNCc2ccccc2)cc1
25,60,5.5,10,85,c1ccc(CNCCCNCCCCCCNCCCNCc2ccccc2)cc1
,90,7.5,,,NCCCNCCCC1CCC(CCCNCCCN)CC1 (configuration not stated)
,160,5,,250,NCCCNCCCc1ccc(CCCNCCCN)cc1
27,,5.2,4.3,200,NCC(O)CNCCCCCCCCNCC(O)CN (configuration not stated)
12,20,7.5,4.7,100,c1ccc(CCCNCCCNCCCCCCCNCCCNCCCc2ccccc2)cc1
18,,8.2,10.5,400,NCC(=O)CNCCCCCCCCNCC(=O)CN
1600,2,600,700,> 8000,c1ccc(CNCCNCCCCCCCCCCNCCNCc2ccccc2)cc1
20,> 500,12,3.4,105,c1ccc(CNCCCCNCCCCCCCCNCCCCNCc2ccccc2)cc1

IC50 (Nucleic Acid [1]) [µM],IC50 (HeLa [2]) [µM],IC50 (Calf thymus DNA) [µM],IC50 (Nucleic Acid [3]) [µM],IC50 (HeLa [4]) [µM],Compound
900,,875,1000,7000,NCCCNC(F)(F)CCCN
23,,4.9,4.5,110,NCC(O)CNCCCCCCCNCC(O)CN (configuration not stated)
20,> 500,10,3.2,95,c1ccc(CNCCCCNCCCCCCCNCCCCNCc2ccccc2)cc1
16,30,12,4.5,,NCCCNCCCCCCCCCNCCCN
15,,6.5,5,100,CNC(C)CCNCCCCCCCNCCC(C)NC (configuration not stated)
10.7,20,8,2.8,85,c1ccc(CCNCCCNCCCCCCCNCCCNCCc2ccccc2)cc1
,400,400,,3000,NCCCc1ccc(CCCN)cc1
5.4,200,3.8,2.6,37,NCCCNCCCCCCCNCCCN
20.5,300,10,3.8,250,CCCNCCCNCCCCCCCNCCCNCCC
,75,800,,2400,c1ccc(CNCCNCCCCCCNCCNCc2ccccc2)cc1
20,100,11,4,200,CCNCCCNCCCCCCCNCCCNCC
22,80,12,4.5,,c1ccc(CNCCCNCCCCCNCCCNCc2ccccc2)cc1
17,10,10,4.9,40,c1ccc(CNCCCNCCCCNCCCNCc2ccccc2)cc1
10.5,> 500,8,3,,CC(CN)CNCCCCCCCNCC(C)CN (configuration not stated)
11,500,6,3.5,150,CNCCCNCCCCCCCNCCCNC
,,80,,,c1ccc(NCCCNCCCCCCCNCCCNc2ccccc2)cc1
34.5,> 500,12,5,,C/C=C(\CNC)CNCCCCCCCNC/C(=C/C)CNC
100,20,130,40,750,c1ccc(CNCCNCCCCCCCCNCCNCc2ccccc2)cc1
316,60,600,170,600,c1ccc(CNCCNCCCCCCCNCCNCc2ccccc2)cc1
34.5,125,12,5,,CNC/C(=C\Cl)CNCCCCCCCNC/C(=C/Cl)CNC
5200,8000,4500,5100,12000,NCCCCN [PUTRESCINE]
300,100,130,110,1500,NCCCCNCCCN [SPERMIDINE]
6,50,4.3,2.8,70,NCCCNCCCCNCCCN [SPERMINE]

Compound,IC50 (Nucleic Acid [1]) [µM],IC50 (HeLa [2]) [µM],IC50 (Calf thymus DNA) [µM],IC50 (Nucleic Acid [3]) [µM],IC50 (HeLa [4]) [µM]
NCCCNCCCCCCCCNCCCN,7.8,50,4.9,3.8,35
c1ccc(CNCCCNCCCCCCCNCCCNCc2ccccc2)cc1,31,5,6,4.6,150
NCCCNCCCN [NORSPERMIDINE],370,100,220,140,3000
